Measurements taken from paper PMC8919593 (Journal of neuroscience research, 2021).

What was measured:
primary mouse microglia [1] = experiment: Microglia-neuron coculture assay of neuronal phagocytosis; assay type: cell-based; details: 1 μM inhibitor, without IFNγ treatment; 24 hr coculture; Figure 5e
ERK2 = details: read-out: IC50 for ERK2; ref Morris et al., 2013; cited from earlier work
ERK1 = details: read-out: IC50 for ERK1; ref Morris et al., 2013; cited from earlier work
primary mouse microglia [2] = experiment: qRT-PCR of homeostatic and DAM genes in primary microglia; assay type: cell-based; details: dose ranges between 4 and 50 nM, IFNγ-stimulated conditions; Figure S6
Summary of the method: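 Mouse brain microglia were purified by CD11b+ MACS selection, plated on poly-L-lysine and cultured at 37°C. After 24 hr, half the medium was replaced and the ERK1/2 inhibitor added. Cells were preincubated 1 hr, then stimulated with 1 ng/ml IFNγ for 24 hr, matching the NanoString culture conditions. RNA was isolated and checked for concentration and purity by spectrophotometry before qRT-PCR.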

primary mouse microglia [3] = experiment: Flow cytometric assay of microglial viability; assay type: cell-based; details: 1 μM inhibitor, with or without 1 ng/ml IFNγ, 24 hr; Figure S2

## O=C(Nc1ccc2[nH]nc(-c3ccncc3)c2c1)[C@@H]1CCN(CC(=O)N2CCN(c3ccc(-c4ncccn4)cc3)CC2)C1 [SCH772984]
Primary mouse microglia [1]
  microglial phagocytosis of N2a cells: significantly reduced microglial phagocytosis of N2a cells
ERK2
  IC50: 1 nM
ERK1
  IC50: 4 nM
Primary mouse microglia [2]
  gene expression of Ptgs2 (pro-inflammatory DAM gene): inhibited gene expression of Ptgs2
Primary mouse microglia [3]
  cell health and viability of microglia: minimally impacted cell health and viability
